Laboratory results: ChEMBL document CHEMBL1926623, “Modification of olivomycin A at the side chain of the aglycon yields the derivative with perspective antitumor characteristics” (Bioorg Med Chem, 2011)

Legend:
HCT-116 = assay: Antiproliferative activity against human HCT116 cells after 72 hrs by MTT assay; format: functional, cell-based
Procedure, shortened: (§1)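 Cells from ATCC grown in DMEM or RPMI-1640 with 5% FCS, 2 mM L-glutamine, and penicillin/streptomycin at 37 °C, 5% CO2. 5 × 10³ log-phase cells per well were exposed to serial dilutions (from 10 mM DMSO stocks; 0.1% DMSO vehicle control), each dose in duplicate, for 72 h. MTT was added for 2 h and absorbance read at 540 nm. IC50 is the 50% viability inhibition versus vehicle. Mean ± SD of 4–5 independent experiments.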

K562 = assay: Antiproliferative activity against human K562 cells after 72 hrs by MTT assay; format: functional, cell-based; procedure, shortened: as §1
P388 [1] = assay: Antitumor activity against mouse P388 cells xenografted in B6D2F1 mouse assessed as increase in lifespan at 2 mg/kg, ip administered daily for 5 days relative to untreated control; format: functional; details: route intraperitoneal
Procedure, shortened: (§2)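 Each group of 10 B6D2F1 mice received 10^6 P388 lymphoma cells ip on day 0. Drug was dissolved in 0.1% DMSO, diluted with saline and given once daily for 5 days; controls were untreated. ILS (%) = (Dt−Dc)/Dc × 100, where Dt and Dc are mean survival times in days for treated and control groups.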

P388 [2] = assay: Antitumor activity against mouse P388 cells xenografted in B6D2F1 mouse assessed as increase in lifespan at 1 mg/kg, ip administered daily for 5 days relative to untreated control; format: functional; details: route intraperitoneal; procedure, shortened: as §2
[3] = Toxicity in mouse P388 cells xenografted B6D2F1 mouse assessed as mortality at 4 mg/kg, ip administered daily for 5 days; format: organism-based; design: dose 4 mg/kg, route intraperitoneal; details: in vivo, read-out: Activity
Procedure, shortened: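 B6D2F1 mice, 10 per group, were inoculated ip with 10^6 P388 cells on day 0. Drug in 0.1% DMSO, diluted in saline, was given daily for 5 days. Physical condition, body weight, behaviour, nutrition and hair cover were monitored daily. Mortality was scored as drug-related toxicity deaths.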

B16 [4] = assay: Antitumor activity against mouse B16 cells xenografted in B6D2F1 mouse assessed as tumor growth inhibition at 2 mg/kg, iv administered on days 1,4,7,10 and 13 measured 28 days post tumor challenge; format: functional; details: B16, 672 h, read-out: GI
Procedure, shortened: (§3)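 B6D2F1 mice, 10 per group, received 10⁶ B16 melanoma cells s.c. into the right flank on day 0. Compound diluted in saline was given iv on days 1, 4, 7, 10, 13 (5 injections) or days 1–22 every third day (8 injections). Controls were left untreated, and mice were sacrificed by day 28. ITG% = (Mc−Mt)/Mc × 100, using calculated tumor weight (a×b×c)/2.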

B16 [5] = assay: Antitumor activity against mouse B16 cells xenografted in B6D2F1 mouse assessed as tumor growth inhibition at 2 mg/kg, iv administered on days 1,4,7,10,13,16,19 and 22 measured 28 days post tumor challenge; format: functional; details: B16, 672 h, read-out: GI; procedure, shortened: as §3
Nucleic Acid [6] = assay: Binding affinity to Salmon sperm DNA assessed as increase in fluorescence at 1.34 uM by spectrophotometry; format: nucleic-acid assay; details: Salmonidae
Nucleic Acid [7] = assay: Binding affinity to Salmon sperm DNA at 1.34 uM by Scatchard plot analysis; format: nucleic-acid assay; details: Salmonidae
Nucleic Acid [8] = assay: Binding affinity to Salmon sperm DNA assessed as increase in fluorescence at 1.34 uM by spectrophotometry; details: Salmonidae

SMILES	IC50 (HCT-116) [nM]	IC50 (K562) [nM]	other results
CO[C@H]1[C@H](O)C[C@@H](O[C@@H]2C[C@H](Oc3cc(O)c4c(O)c5c(cc4c3)C[C@@H]([C@H](OC)C(=O)[C@@H](O)[C@@H](C)O)[C@H](O[C@H]3C[C@H](O[C@H]4C[C@H](O[C@H]6C[C@@](C)(O)[C@@H](OC(=O)C(C)C)[C@H](C)O6)[C@H](O)[C@@H](C)O4)[C@H](O)[C@@H](C)O3)C5=O)O[C@H](C)[C@H]2OC(C)=O)O[C@@H]1C [OLIVOMYCIN A]	20	50	Activity (P388 [1]): 35%; Activity (P388 [2]): 24%; mortality at 120 h [3]: 87%; inhibition in vivo at 2 mg/kg (B16 [4]): 48%; inhibition in vivo at 2 mg/kg (B16 [5]): 45%
CO[C@H]1[C@H](O)C[C@@H](O[C@@H]2C[C@H](Oc3cc(O)c4c(O)c5c(cc4c3)C[C@@H]([C@H](OC)C(=O)NCc3ccc(F)cc3)[C@H](O[C@H]3C[C@H](O[C@H]4C[C@H](O[C@H]6C[C@@](C)(O)[C@@H](OC(=O)C(C)C)[C@H](C)O6)[C@H](O)[C@@H](C)O4)[C@H](O)[C@@H](C)O3)C5=O)O[C@H](C)[C@H]2OC(C)=O)O[C@@H]1C	278	148	–
CO[C@H]1[C@H](O)C[C@@H](O[C@@H]2C[C@H](Oc3cc(O)c4c(O)c5c(cc4c3)C[C@@H]([C@H](OC)C(=O)O)[C@H](O[C@H]3C[C@H](O[C@H]4C[C@H](O[C@H]6C[C@@](C)(O)[C@@H](OC(=O)C(C)C)[C@H](C)O6)[C@H](O)[C@@H](C)O4)[C@H](O)[C@@H](C)O3)C5=O)O[C@H](C)[C@H]2OC(C)=O)O[C@@H]1C [OLIVOMYCIN SA]	2000	2200	Activity (Nucleic Acid [6]): Dose-dependent effect; K (Nucleic Acid [7]): 2.1 ×10⁴ /M; Activity (Nucleic Acid [8]): Dose-dependent effect
CO[C@H]1[C@H](O)C[C@@H](O[C@@H]2C[C@H](Oc3cc(O)c4c(O)c5c(cc4c3)C[C@@H]([C@H](OC)C(=O)NC3C4CC6CC(C4)CC3C6)[C@H](O[C@H]3C[C@H](O[C@H]4C[C@H](O[C@H]6C[C@@](C)(O)[C@@H](OC(=O)C(C)C)[C@H](C)O6)[C@H](O)[C@@H](C)O4)[C@H](O)[C@@H](C)O3)C5=O)O[C@H](C)[C@H]2OC(C)=O)O[C@@H]1C (some centres undefined)	180	–	–
CO[C@H]1[C@H](O)C[C@@H](O[C@@H]2C[C@H](Oc3cc(O)c4c(O)c5c(cc4c3)C[C@@H]([C@H](OC)C(=O)N[C@@H]3[C@@H](O)[C@@H](O)[C@@H](CO)O[C@H]3O)[C@H](O[C@H]3C[C@H](O[C@H]4C[C@H](O[C@H]6C[C@@](C)(O)[C@@H](OC(=O)C(C)C)[C@H](C)O6)[C@H](O)[C@@H](C)O4)[C@H](O)[C@@H](C)O3)C5=O)O[C@H](C)[C@H]2OC(C)=O)O[C@@H]1C	> 12500	2390	–

The next lines start with results.

IC50 (HCT-116) [nM]	IC50 (K562) [nM]	SMILES	other results
156	–	CO[C@H]1[C@H](O)C[C@@H](O[C@@H]2C[C@H](Oc3cc(O)c4c(O)c5c(cc4c3)C[C@@H]([C@H](OC)C(=O)NCCCO)[C@H](O[C@H]3C[C@H](O[C@H]4C[C@H](O[C@H]6C[C@@](C)(O)[C@@H](OC(=O)C(C)C)[C@H](C)O6)[C@H](O)[C@@H](C)O4)[C@H](O)[C@@H](C)O3)C5=O)O[C@H](C)[C@H]2OC(C)=O)O[C@@H]1C	–
20	47	CO[C@H]1[C@H](O)C[C@@H](O[C@@H]2C[C@H](Oc3cc(O)c4c(O)c5c(cc4c3)C[C@@H]([C@H](OC)C(=O)NCCN(C)C)[C@H](O[C@H]3C[C@H](O[C@H]4C[C@H](O[C@H]6C[C@@](C)(O)[C@@H](OC(=O)C(C)C)[C@H](C)O6)[C@H](O)[C@@H](C)O4)[C@H](O)[C@@H](C)O3)C5=O)O[C@H](C)[C@H]2OC(C)=O)O[C@@H]1C	–
100	–	CO[C@H]1[C@H](O)C[C@@H](O[C@@H]2C[C@H](Oc3cc(O)c4c(O)c5c(cc4c3)C[C@@H]([C@H](OC)C(N)=O)[C@H](O[C@H]3C[C@H](O[C@H]4C[C@H](O[C@H]6C[C@@](C)(O)[C@@H](OC(=O)C(C)C)[C@H](C)O6)[C@H](O)[C@@H](C)O4)[C@H](O)[C@@H](C)O3)C5=O)O[C@H](C)[C@H]2OC(C)=O)O[C@@H]1C	–
120	–	CNC(=O)[C@@H](OC)[C@@H]1Cc2cc3cc(O[C@H]4C[C@@H](O[C@@H]5C[C@@H](O)[C@H](OC)[C@@H](C)O5)[C@H](OC(C)=O)[C@@H](C)O4)cc(O)c3c(O)c2C(=O)[C@H]1O[C@H]1C[C@H](O[C@H]2C[C@H](O[C@H]3C[C@@](C)(O)[C@@H](OC(=O)C(C)C)[C@H](C)O3)[C@H](O)[C@@H](C)O2)[C@H](O)[C@@H](C)O1	–
20	63	COC(=O)[C@H](C)NC(=O)[C@@H](OC)[C@@H]1Cc2cc3cc(O[C@H]4C[C@@H](O[C@@H]5C[C@@H](O)[C@H](OC)[C@@H](C)O5)[C@H](OC(C)=O)[C@@H](C)O4)cc(O)c3c(O)c2C(=O)[C@H]1O[C@H]1C[C@H](O[C@H]2C[C@H](O[C@H]3C[C@@](C)(O)[C@@H](OC(=O)C(C)C)[C@H](C)O3)[C@H](O)[C@@H](C)O2)[C@H](O)[C@@H](C)O1	–
